Experimental findings from ChEMBL document CHEMBL1255242, “Concentrations of dapivirine in the rhesus macaque and rabbit following once daily intravaginal administration of a gel formulation of [14C]dapivirine for 7 days” (Antimicrob Agents Chemother, 2008) are described below.

The nature of data set [1]: Drug level in rabbit vaginal tissue at 0.5 ml/day administered intravaginally for 7 days measured 1 hr after final dose by […]. The class given is ADME, Oryctolagus cuniculus, Vagina. As to conditions: read-out: Drug uptake. The gist of the method:
(§1)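 Six female rabbits received 0.5 ml/day of [14C]dapivirine gel (nominal 0.09 mg/ml, 15 μCi/ml) intravaginally once daily for 7 days by feeding tube inserted about 6 cm, with a collar for about 8 h. Two rabbits per time point were killed at 1, 8 and 24 h after the final dose. PBS-rinsed vaginal wall and ectocervix were homogenized in 2:1 H2O-ACN and extracted with t-butylmethylether. A single LC-MS/MS run was used (0.250–250 ng/g; 10-point weighted quadratic calibration).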

A short description of data set [2]: Drug level in rabbit cervical tissue at 0.5 ml/day administered intravaginally for 7 days measured 24 hrs after final dose by […]. Type of data set: ADME, Oryctolagus cuniculus. As to conditions: read-out: Drug uptake. The gist of the method:
as §1

The test system of data set [3] is Plasma. The data set is described as follows: Drug level in rhesus monkey plasma at 1 ml/day administered intravaginally for 7 days by LC-MS/MS analysis. The class given is ADME, cell-free, Macaca mulatta. As to conditions: other, 168 h, in the assay text read “liquid scintillation counting” for “LC-MS/MS analysis”.
The nature of data set [4]: Drug level in rhesus monkey vaginal tissue at 1 ml/day administered intravaginally 7 days measured 1 hr after final dose by LC-MS/MS analysis. The class given is ADME, Macaca mulatta, Vagina. As to conditions: read-out: Drug uptake. The gist of the method: (§2)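 Nine female macaques were sedated with ketamine (5–20 mg/kg) and given 1 ml/day of [14C]dapivirine gel (nominal 0.09 mg/ml, 15 μCi/ml) intravaginally once daily for 7 days. Three animals per time point were killed (iv pentobarbital, 65 mg/kg) at 1, 24 and 48 h after the final dose. Vaginal wall, ectocervix, and inguinal and iliac lymph nodes were assayed by LC-MS/MS (0.250–250 ng/g). Values below LLOQ were set to 0 for means.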

The nature of data set [5]: Drug level in rhesus monkey vaginal tissue at 1 ml/day administered intravaginally for 7 days measured 24 hrs after final dose by LC-MS/MS analysis. Type of data set: ADME, Macaca mulatta, Vagina. The conditions noted are these: read-out: Drug uptake. Put shortly:
as §2

A short description of data set [6]: Drug level in rhesus monkey vaginal tissue at 1 ml/day administered intravaginally for 7 days measured 48 hrs after final dose by LC-MS/MS analysis. Type of data set: ADME, Macaca mulatta, Vagina. The conditions noted are these: read-out: Drug uptake. The gist of the method: as §2
A short description of data set [7]: Drug level in rhesus monkey cervical tissue at 1 ml/day administered intravaginally for 7 days measured 1 hr after final dose by LC-MS/MS analysis. Type of data set: ADME, Macaca mulatta. The conditions noted are these: read-out: Drug uptake. Put shortly: as §2
The nature of data set [8]: Drug level in rhesus monkey cervical tissue at 1 ml/day administered intravaginally for 7 days measured 24 hrs after final dose by LC-MS/MS analysis. The class given is ADME, Macaca mulatta. As to conditions: read-out: Drug uptake. The gist of the method: as §2
Data set [9] is described as follows: Drug level in rhesus monkey cervical tissue at 1 ml/day administered intravaginally for 7 days measured 48 hrs after final dose by LC-MS/MS analysis. As to conditions: read-out: Drug uptake. The class given is ADME, Macaca mulatta. The gist of the method: as §2
Data set [10] can be described thus: Drug level in rhesus monkey inguinal lymph node at 1 ml/day administered intravaginally for 7 days measured 1 hr after final dose by LC-MS/MS analysis. Type of data set: ADME, tissue-based, Macaca mulatta. The conditions noted are these: read-out: Drug uptake. Put shortly:
as §2

Data set [11] can be described thus: Drug level in rhesus monkey inguinal lymph node at 1 ml/day administered intravaginally for 7 days measured 24 hrs after final dose by LC-MS/MS analysis. Type of data set: ADME, tissue-based, Macaca mulatta. The conditions noted are these: read-out: Drug uptake. Put shortly: as §2
The nature of data set [12]: Drug level in rhesus monkey inguinal lymph node at 1 ml/day administered intravaginally for 7 days measured 48 hrs after final dose by LC-MS/MS analysis. As to conditions: read-out: Drug uptake. The class given is ADME, tissue-based, Macaca mulatta. Put shortly:
as §2

Data set [13] in a line: Drug level in rhesus monkey ileac lymph node at 1 ml/day administered intravaginally for 7 days measured 1 hr after final dose by LC-MS/MS analysis. Type of data set: ADME, tissue-based, Macaca mulatta. As to conditions: read-out: Drug uptake. The gist of the method:
as §2

The nature of data set [14]: Drug level in rhesus monkey ileac lymph node at 1 ml/day administered intravaginally for 7 days measured 24 hrs after final dose by LC-MS/MS analysis. The class given is ADME, tissue-based, Macaca mulatta. As to conditions: read-out: Drug uptake. The gist of the method:
as §2

Data set [15] can be described thus: Drug level in rhesus monkey ileac lymph node at 1 ml/day administered intravaginally for 7 days measured 48 hrs after final dose by LC-MS/MS analysis. The class given is ADME, tissue-based, Macaca mulatta. The conditions noted are these: read-out: Drug uptake. The gist of the method:
as §2

The test system of data set [16] is Plasma. As to the kind of experiment: Drug level in rabbit plasma at 0.5 ml/day administered intravaginally for 7 days by liquid scintillation counting. As to conditions: other, 168 h.

On to `Cc1cc(C)c(Nc2ccnc(Nc3ccc([14C]#N)cc3)n2)c(C)c1` [[14C]DAPIVIRINE], for which the concentration at 1 h in data set [1] is greater than 3000 ng/g; in data set [4], 4260 ng/g; in data set [7], 2400 ng/g; in data set [10], 10.6 ng/g; in data set [13], 14.9 ng/g. Also, the concentration at 24 h in [2] is no less than 2.5 ng/g; in data set [5], 1160 ng/g; in [8], 271 ng/g; in data set [11] it was 1.77 ng/g; in [14], 11.6 ng/g. In addition, the Drug uptake entry in the data set with Plasma [3] is reported as “<= 83 dpm/ml”; in the data set on Plasma [16] it was 246 dpm/ml. Further, the concentration at 48 h in data set [6] was 515 ng/g; in [9] it was 81 ng/g; in data set [12], 0.48 ng/g; in data set [15], 1.16 ng/g.
